Converted amounts (≈) assume the structure as drawn.
How the values were obtained:
[1] = system: A549; assay: Cytotoxicity against human A549 cells; assay type: functional; details: for EC50: Homo sapiens, A549, read-out: ED50 (the source's name)
In short: (§1)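 Cultured human tumour lines (A-549 lung carcinoma, MCF-7 breast carcinoma, HT-29 colon adenocarcinoma) were tested at the Purdue Cell Culture Laboratory by standard protocols, with adriamycin as positive control.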

[2] = system: MCF7; assay: Cytotoxicity against human MCF7 cells; assay type: functional; details: read-out: ED50 (the source's name); in short: as §1
[3] = system: HT-29; assay: Cytotoxicity against human HT-29 cells; assay type: functional; details: read-out: ED50 (the source's name); in short: as §1
[4] = Toxicity in brine shrimp; assay type: organism-based; details: artemia, in vivo

## CCCCCCCCCCCC/C=C\CC[C@@H](OC(C)=O)[C@@H](CC[C@H](OC(C)=O)[C@@H]1CC[C@@H](CCCCCCCC2=CC(C)OC2=O)O1)OC(C)=O (stereo not given in full)
[1]
  EC50: 0.359 µg/mL (≈ 0.49 µM)
[2]
  EC50: 24.9 µg/mL (≈ 33.9 µM)
[3]
  EC50: 0.0667 µg/mL (≈ 0.091 µM)

## CCCCCCCCCCCC[C@@H](OC(C)=O)[C@H]1CC[C@H]([C@@H](CCCCCC[C@H](CCCCC[C@H](CC2=C[C@H](C)OC2=O)OC(C)=O)OC(C)=O)OC(C)=O)O1
[1]
  EC50: 0.17 µg/mL (≈ 0.214 µM)
[2]
  EC50: 90.4 µg/mL (≈ 114 µM)
[3]
  EC50: 14.9 µg/mL (≈ 18.7 µM)

## CCCCCCCCCCCC/C=C\CC[C@@H](OC(C)=O)[C@@H](CC[C@H](OC(C)=O)[C@@H]1CC[C@@H](CCCCCC(CC2=CC(C)OC2=O)OC(C)=O)O1)OC(C)=O (stereo not given in full)
[1]
  EC50: 0.96 µg/mL (≈ 1.21 µM)
[2]
  EC50: 5.97 µg/mL (≈ 7.55 µM)
[3]
  EC50: 1.6 µg/mL (≈ 2.02 µM)

## CCCCCCCCCCCC[C@H](O)[C@@H]1CC[C@@H]([C@@H](O)CCCCCCC(O)CCCCC[C@@H](O)CC2=C[C@H](C)OC2=O)O1 (stereo not given in full) [ANNOMONTACIN]
[4]
  LC50: 12.5 µg/mL (≈ 20 µM)

## COc1cccc2c1C(=O)c1c(O)c3c(c(O)c1C2=O)C[C@@](O)(C(=O)CO)C[C@@H]3O[C@H]1C[C@H](N)[C@H](O)[C@H](C)O1 [DOXORUBICIN]
[4]
  LC50: 8 µg/mL (≈ 14.7 µM)
[1]
  ED50: 2.37 ×10⁻⁴ ug/ml
[2]
  EC50: 0.0108 µg/mL (≈ 0.0199 µM)
[3]
  EC50: 0.00483 µg/mL (≈ 0.00889 µM)

## CCCCCCCCCCCCCCC(O)C(O)CC[C@H](O)[C@H]1CC[C@H](CCCCC[C@@H](O)CC2=C[C@H](C)OC2=O)O1 (stereo not given in full) [GIGANTETRONENIN]
[4]
  LC50: 9.4 µg/mL (≈ 15.7 µM)
[1]
  EC50: 0.00471 µg/mL (≈ 0.00789 µM)

## CCCCCCCCCCCC/C=C\CC[C@@H](O)[C@H](O)CC[C@H](O)[C@@H]1CC[C@@H](CCCCCCCC2=C[C@H](C)OC2=O)O1 [GIGANTRIONENIN]
[4]
  LC50: 13.9 µg/mL (≈ 22.9 µM)
[1]
  EC50: 0.00394 µg/mL (≈ 0.00649 µM)
[2]
  EC50: 8.06 µg/mL (≈ 13.3 µM)
[3]
  EC50: 0.00292 µg/mL (≈ 0.00481 µM)
